HTR5A inv ag = inverse agonist of human HTR5A in OPRM1-OPRD1 counter-screen; inhibition, % at 9.3 µM; 340,000 tested, 0.083% active; AID 504634; HTR5A cell line, luminescence, inverse agonism; P47898; in the data active = inhibition mostly above about 23%, no sharp cut-off; inactive = mostly below about 18%;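 also: 0% = cells with DMSO and 100% = no-cell wells with DMSO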
DAGLB inhibitor = blocks human DAGLB lipase activity; inhibition, % at 5.17 µM; 340,000 tested, 0.059% active; HEK293T DAGLB membrane lysate, EnzChek fluorogenic substrate; AID 504411; Q8NCG7; in the data active = inhibition above about 34%;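 also: 0% = enzyme with vehicle and 100% = wells lacking enzyme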
HTR5A ag ctr = HTR5A agonism, opioid heterodimer counter-screen; HTR5A agonist assay, luminescence, cell-based; activation, % at 9.3 µM; P47898; 340,000 tested, 0.61% active; in the data active = activation mostly above about 9.5%, no sharp cut-off; inactive = mostly below about 7.6%;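 also: 0% = cells with vehicle only and 100% = reference agonist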
Arr AP2 block = blocks beta-arrestin peptide binding to AP2 adaptin | FITC-arrestin peptide / GST-AP2 beads, flow cytometry; AP2 beta2 appendage carries R879A mutation | inhibition, % at 10 µM | 340,000 tested, 0.31% active;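 active = inhibition above a set limit, near 3 SD of compounds lacking own fluorescence, cut at about 54% in these data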;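 also: plate controls were DMSO wells for no effect and 5 µM unlabelled arrestin peptide for full effect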
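system = GST-tagged AP2 beta2-adaptin appendage (R879A) on 4 µm glutathione beads | reagent = FITC-labelled arrestin peptide probe, 50 nM final | schedule = compound with beads 12 min RT, then probe 1 h RT | signal = HyperCyt-sampled flow cytometry, FL1 channel, ex 488/em 535 nm | read-out = percent response from loss of bead-bound FITC fluorescence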
MOR-DOR inv ag = inverse agonists of human mu-delta opioid receptor heterodimerization. 340,000 tested, 0.21% active. cell-based MOR-DOR heterodimer luminescence, inverse agonism. inhibition, % at 9.3 µM. AID 504357. P35372+P41143; in the data active = inhibition above about 22%, passing the limit was not always enough;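 also: 0% = cells with DMSO and 100% = wells without cells with DMSO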
MOR-DOR ag = OPRM1-OPRD1 heterodimerization agonism | activation, % at 9.3 µM | 340,000 tested, 0.3% active | AID 504326 | cells, luminescence; in the data active = activation above about 18%;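 also: 0% = vehicle-treated cells and 100% = reference agonist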
Arr AP2 CP1 = inhibitors of human beta-arrestin and AP2 interaction; shares compounds with Arr AP2 block; GST-AP2 beads, FITC arrestin peptide binding, flow cytometry; GST-fused beta2-adaptin appendage, R879A mutant; inhibition, % at 10 µM; 1,300 tested, 2% active;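 active = inhibition above a set limit, roughly 3 SD of non-fluorescent compound noise, cut at about 38% in these data; inactive = inhibition at or below that limit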;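 also: loss of bead fluorescence from 50 nM FITC arrestin peptide bound to appendage; 0% = negative control wells and 100% = excess unlabelled arrestin peptide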
Target sequence (P63010 whole entry, looked up, the tested form may be a part, one chain of several): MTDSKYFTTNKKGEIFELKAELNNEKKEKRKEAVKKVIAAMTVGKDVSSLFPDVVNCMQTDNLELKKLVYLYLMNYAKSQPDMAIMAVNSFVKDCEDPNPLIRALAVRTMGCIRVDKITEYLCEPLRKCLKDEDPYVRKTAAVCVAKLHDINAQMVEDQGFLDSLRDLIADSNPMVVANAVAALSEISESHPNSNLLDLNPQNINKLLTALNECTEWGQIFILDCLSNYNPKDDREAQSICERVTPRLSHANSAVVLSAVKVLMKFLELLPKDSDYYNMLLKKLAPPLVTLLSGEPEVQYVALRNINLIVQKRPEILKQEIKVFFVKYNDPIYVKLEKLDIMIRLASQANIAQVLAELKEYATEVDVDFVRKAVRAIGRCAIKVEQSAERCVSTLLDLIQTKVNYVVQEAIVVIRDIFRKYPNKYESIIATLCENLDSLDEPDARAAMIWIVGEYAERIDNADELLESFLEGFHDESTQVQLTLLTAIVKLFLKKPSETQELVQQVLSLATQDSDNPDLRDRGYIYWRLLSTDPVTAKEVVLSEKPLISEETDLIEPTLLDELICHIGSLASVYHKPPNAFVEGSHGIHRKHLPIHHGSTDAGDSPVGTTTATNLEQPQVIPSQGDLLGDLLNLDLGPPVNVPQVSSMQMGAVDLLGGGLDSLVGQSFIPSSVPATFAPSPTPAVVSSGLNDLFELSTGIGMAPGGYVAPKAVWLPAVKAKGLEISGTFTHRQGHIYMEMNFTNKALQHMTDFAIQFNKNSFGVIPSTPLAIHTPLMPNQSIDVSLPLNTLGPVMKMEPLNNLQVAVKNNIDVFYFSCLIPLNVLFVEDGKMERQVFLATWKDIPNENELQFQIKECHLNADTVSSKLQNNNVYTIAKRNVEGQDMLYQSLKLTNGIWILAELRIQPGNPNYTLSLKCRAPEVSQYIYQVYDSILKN
GST GSH counter = GST-GSH bead binding interference, counter-screen; shares compounds with Arr AP2 block; inhibition, % at 10 µM; 1,300 tested, 2% active; GST-fluorescein binding to GSH beads, fluorescence;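 active = inhibition above 50%, about 3 SD of the inhibition seen with non-fluorescent compounds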;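 also: fluorescein maleimide labelled GST captured on 4 micron glutathione beads; higher means more loss of bead fluorescence from quenching or blocked binding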
* = called active by the depositor; . = no result shown. In the library only some 1.4% were active in any assay of this set; here they are far more common.

SMILES | HTR5A inv ag | DAGLB inhibitor | HTR5A ag ctr | Arr AP2 block | MOR-DOR inv ag | MOR-DOR ag | Arr AP2 CP1 | GST GSH counter
Cc1ccc(S(=O)(=O)N2CCCCC2)cc1NC(=O)Cn1cnc2c1c(=O)n(C)c(=O)n2C | . | 3 | . | 6 | . | . | . | .
Cc1cc(C(=O)COc2ccc3ccc(=O)oc3c2)c(C)n1Cc1cccs1 | 1 | -2 | 3 | 94* | -11 | 2 | -9 | 7
Cc1c(N=C/C=C/c2ccccc2)c(=O)n(-c2ccccc2)n1C | -9 | 2 | 2 | 3 | -6 | 1 | . | .
CC(OC(=O)C1CSC2(C)CCC(=O)N12)C(=O)Nc1ccc(F)cc1 (stereo unspecified) | 11 | -3 | -1 | -3 | 1 | 0 | -12 | -9
COc1ccc(OC)c(NC(=O)c2ccc(CN(c3cc(Cl)ccc3C)S(=O)(=O)c3ccccc3)cc2)c1 | -3 | -3 | 1 | 82* | 7 | -1 | 9 | -3
CCN1/C(=C/C=C/c2sc3ccccc3[n+]2CC)Sc2ccccc21 | 15 | 12 | -4 | 75* | 7 | -1 | 33 | 32
CC(C)c1nnc(NC(=O)Cc2ccccc2[N+](=O)[O-])s1 | -1 | 1 | 0 | 58* | 7 | -1 | -6 | 4
CCOC(=O)c1cnn(-c2ccc(C(C)C)cc2)c1NC(=O)C1CCC1 | -5 | -1 | 2 | 99* | 17 | -3 | -4 | 0
Nn1c(SCC(=O)N2CCN(S(=O)(=O)c3ccc(Cl)cc3)CC2)nnc1-c1cccs1 | -1 | 1 | 1 | 3 | 12 | -2 | . | .
O=C(NCc1nnc2c(C(F)(F)F)cc(Cl)cn12)c1cccs1 | 23 | -1 | -2 | 56* | 14 | -3 | 14 | -2
COc1ccccc1NC(=O)N(C)C[C@H]1OCc2cnnn2CCCC(=O)N([C@H](C)CO)C[C@@H]1C | . | -1 | . | . | . | . | . | .
CC(C)Cn1c(N)c(C(=O)COC(=O)c2ccc(O)cc2O)c(=O)n(C)c1=O | 0 | -1 | 0 | -6 | 11 | -2 | 5 | -6
Cc1cc(Br)c(NC(=O)CN2C(=O)NC3(CCOc4ccccc43)C2=O)c(Br)c1 (stereo unspecified) | . | -3 | . | . | . | . | . | .
CC(C)(C)Cc1c(-c2ccccc2)nc2ccc(Cl)cn12 | . | -13 | . | . | . | . | . | .
CN(CCOc1ccccc1)C(=O)c1cc([N+](=O)[O-])cc([N+](=O)[O-])c1 | 21 | 4 | -7 | 60* | -32 | 7 | 18 | 3
CN1OC[C@@H]2CN(Cc3cc(Cl)cc(Cl)c3)[C@H](c3cccc(-c4ccc(C#N)cc4)c3)C[C@@H]21 | . | -6 | . | . | . | . | . | .
CCc1cc2cc(C)c(C)cc2nc1SCC(=O)Nc1cc(C)on1 | -4 | 3 | 2 | 7 | 9 | -2 | . | .
COc1ccc(-c2cc(C(=O)OCC(=O)c3ccc(C)c([N+](=O)[O-])c3)c3ccccc3n2)cc1 | -26 | 0 | -1 | -6 | 12 | -2 | . | .
CC(C)C(=O)NCCc1nc2ccccc2n1CCCOc1ccc(Cl)cc1 | 12 | -5 | -4 | -24 | -1 | 0 | . | .
N#Cc1ccccc1OCC(=O)OCC(=O)NCc1ccc2c(c1)OCO2 | -8 | 0 | 3 | 55* | 4 | -1 | 5 | -5
CCN(Cc1ccccc1)C(=O)c1cc(S(=O)(=O)N2CCOCC2)ccc1N1CCCC1 | -8 | 0 | -2 | 57* | -6 | 1 | -11 | -2
CCCc1c(C(=O)N/N=C/C=C/c2ccccc2)nnn1-c1nonc1N | . | -1 | . | . | . | . | . | .
CCc1ccc(C(=O)COC(=O)c2cc([N+](=O)[O-])ccc2NCCO)cc1 | 11 | -4 | -4 | 57* | -4 | 1 | -2 | -7
O=S(=O)(NC(=NC1CCCCC1)c1ccccc1)c1ccccc1 | 1 | -2 | 4 | 2 | 8 | -2 | . | .
CCSc1nnc2c(n1)OC1(CCCC1)Nc1ccccc1-2 | 3 | -6 | -1 | -8 | 4 | -1 | . | .
SMILES | HTR5A inv ag | DAGLB inhibitor | HTR5A ag ctr | Arr AP2 block | MOR-DOR inv ag | MOR-DOR ag | Arr AP2 CP1 | GST GSH counter
O=C(NCc1ccco1)c1cccc2c1C(=O)c1ccc(N3CCC(N4CCCCC4)CC3)cc1S2(=O)=O | . | -4 | . | . | . | . | . | .
Nn1c(SCC(=O)N2CCN(S(=O)(=O)c3ccccc3)CC2)nnc1-c1cccs1 | -5 | 0 | -4 | 99* | 6 | -1 | -1 | -12
CCN(CC)c1ccc(C(=C2C=CC(=[N+](CC)CC)C=C2)c2ccc(S(=O)(=O)O)cc2S(=O)(=O)[O-])cc1 | 31 | 7 | -6 | 4 | 24 | -6 | . | .
CCN(CC)S(=O)(=O)c1ccc(O)c(C(=O)OCC(=O)N2CCCc3ccccc32)c1 | . | -3 | . | . | . | . | . | .
CCOC(=O)C1=C(COC(=O)CNC(=O)c2cccc(C)c2)NC(=O)NC1C (stereo unspecified) | 8 | 0 | 1 | 2 | 12 | -2 | . | .
CSc1cccc(NC(=S)N(Cc2ccc(C)cc2)Cc2ccccn2)c1 | 8 | 1 | -3 | 54* | 22 | -5 | -8 | -9
CCN(CC)S(=O)(=O)c1cccc(C(=O)N/N=C/c2cc(OC)c(O)c(OC)c2)c1 | -8 | 0 | 2 | 60* | -2 | 0 | -3 | 1
Cc1ccc(NC(=O)CNS(=O)(=O)c2ccc(F)cc2)cc1C | 15 | 2 | -4 | 55* | 5 | -1 | -7 | -5
C[C@@H]1CN([C@@H](C)CO)C(=O)CCCn2nncc2CO[C@H]1CN(C)Cc1ccc(Cl)c(Cl)c1 | . | -2 | . | . | . | . | . | .
O=C1C(=C(c2ccccc2)N2CCOCC2)Cc2ccccc21 | . | -6 | . | . | . | . | . | .
CCN(CC(=O)Nc1c(F)cccc1F)C(=O)CCNS(=O)(=O)c1ccc(C)c(C)c1 | -8 | 0 | 3 | 58* | 0 | 0 | -4 | 0
CC(=O)C1=C(O)C(=O)N(c2ccc(S(N)(=O)=O)cc2)C1c1ccc([N+](=O)[O-])cc1 (stereo unspecified) | -16 | 0 | 1 | 97* | 2 | 0 | -2 | -7
CCOC(=O)c1c(CSC(=N)N)n(C)c2cc(Br)c(OC(C)=O)cc12 | 16 | -4 | 4 | -18 | 6 | -1 | . | .
Cc1cc(C)n(C(=O)/C(C#N)=N\Nc2ccccc2[N+](=O)[O-])n1 | -1 | 2 | 8 | 1 | -6 | 1 | . | .
Cc1cccc2cc(CN(Cc3ccco3)C(=O)NC3CCCCC3)c(=O)[nH]c12 | 0 | -4 | 0 | 27 | 11 | -2 | 6 | -2
c1ccc2c(c1)nc(N1CCCCC1)c1ccccc12 | -6 | -4 | 2 | 26 | -19 | 4 | . | .
CCn1cc(/C=C(\NC(=O)c2ccccc2)C(=O)NCCN2CCOCC2)c2ccccc21 | . | 0 | . | . | . | . | . | .

Assay outcomes: PubChem, several laboratories
